BAP1 inh: human BAP1 deubiquitinase inhibition; Q92560; recombinant BAP1, Ub-AMC hydrolysis fluorescence kinetic; active compounds read low; calls only at 20 µM; actives 0.48% (n = 72,000);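 active means activity remaining at or below 50% of control, provided the compound also passes the data quality filters; inactive means the rest, including low values that fail the filters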;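 further: 100% = DMSO wells rate and 0% = substrate alone blank rate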
Target sequence (Q92560 whole entry, looked up): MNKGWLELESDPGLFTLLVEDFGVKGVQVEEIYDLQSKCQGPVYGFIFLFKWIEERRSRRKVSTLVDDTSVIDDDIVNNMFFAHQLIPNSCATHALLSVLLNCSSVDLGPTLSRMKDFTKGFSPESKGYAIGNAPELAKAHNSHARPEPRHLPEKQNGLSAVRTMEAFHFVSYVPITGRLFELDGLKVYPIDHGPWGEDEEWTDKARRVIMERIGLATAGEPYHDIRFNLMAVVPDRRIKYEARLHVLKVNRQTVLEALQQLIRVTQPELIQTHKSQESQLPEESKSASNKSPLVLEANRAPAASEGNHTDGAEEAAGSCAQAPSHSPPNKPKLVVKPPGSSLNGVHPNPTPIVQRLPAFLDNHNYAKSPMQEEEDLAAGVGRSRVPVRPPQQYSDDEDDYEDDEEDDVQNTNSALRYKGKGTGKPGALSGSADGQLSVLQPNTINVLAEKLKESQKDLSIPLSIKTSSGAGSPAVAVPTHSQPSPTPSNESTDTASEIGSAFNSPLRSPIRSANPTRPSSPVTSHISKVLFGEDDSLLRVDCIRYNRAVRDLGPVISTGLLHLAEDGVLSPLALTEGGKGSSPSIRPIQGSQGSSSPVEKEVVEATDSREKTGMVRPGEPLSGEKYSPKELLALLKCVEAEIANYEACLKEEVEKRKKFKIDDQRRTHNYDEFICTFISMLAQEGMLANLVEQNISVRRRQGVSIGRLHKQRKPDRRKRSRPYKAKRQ
JNK3 blocker: blocks human JNK3 kinase activity; P53779; purified JNK3 kinase activity, HTS; inhibition, % at 8 µM; actives 0.61% (n = 60,000); in the data active means inhibition above about 17%;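 further: 0% = DMSO and 100% = reference inhibitor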
HEK293 NFkB inh: inhibitors of the PMA/ionomycin-induced NF-kB reporter in HEK293 cells. HEK-293 NF-kB luciferase reporter, luminescence. inhibition, % at 3 µM. actives 0.21% (n = 62,000). AID 465;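 active means inhibition above the mean of all tested compounds plus 3 SD, cut at about 40% in these data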;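 further: 0% = stimulated DMSO wells and 100% = 10 µM reference inhibitor 5653914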
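System: NF-kB luciferase reporter HEK-293 cells | Replication: Single test | Control set: DMSO vs reference inhibitor | Evaluation: % inhibition | Schedule: 1 h pretreatment, 16 h stimulation, 37 °C | Probe or stimulus: PMA with ionomycin | Compound dosing: One dose, 3 µM | Detection: Luciferase luminescence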
Her2 expr inh: lowers expression of human Her2 kinase | P04626 | SKBR-3 HER2 protein level, AlphaScreen, 18-24 h; active compounds read low | HER2 level % of control, % at 10 µM | actives 0.69% (n = 65,000) | AID 645;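 active means HER2 level under 5% of the carrier-only control; inconclusive means no clear call, values can overlap the other calls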;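 further: 100% = DMSO carrier and 0% = 500 nM PU-H71 HSP90 inhibitor; lower value means stronger loss of Her2 protein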
M1 antag: M1 muscarinic receptor (rat) antagonism. P08482. CHO-M1 cells, Fluo-4 calcium, ACh EC80 antagonist mode; active compounds read low. B-score at 10 µM. actives 3.4% (n = 64,000);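 active means calcium fluorescence response, raw or row-and-column corrected B-score, differing from the plate sample mean either way at a set confidence level, mostly lower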
M1 ag: agonists of M1 muscarinic receptor; actives 3% (n = 64,000); CHO-M1 cells, Fluo-4 calcium fluorescence, agonist mode; active compounds read high; AID 626; B-score at 10 µM;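 active means fluorescence rise, raw or as B-score row- and column-corrected plate score, outside the 99.7% band of its plate's samples, either direction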
M1 agonist conf: rat M1 muscarinic agonism, confirmation; shares compounds with M1 ag; CHO-M1 cells, Fluo-4 calcium fluorescence, agonist mode; actives lie on both sides; fluorescence change (max-min) at 10 µM; actives 19% (n = 1,700);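 active means fluorescence change differs from the solvent-only DMSO control mean at a set confidence level in both duplicate runs; inconclusive means differs from solvent-only control mean in just one of two runs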;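 further: an EC20 dose of acetylcholine follows compound addition during the same imaging run; raw fluorescence intensity difference in instrument units with no normalization to controls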
M4 ag counter: counter-screen for M1 agonists: activity at rat M4 receptor. fluorescence change (max-min) at 10 µM. CHO M4/Gqi5 cells, Fluo-4 calcium fluorescence, agonist mode; actives lie on both sides. AID 1741. shares compounds with M1 ag. actives 9% (n = 1,700);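 active means fluorescence change differing from the plate's solvent-only control wells at 99.7% confidence in both duplicates, whether higher or lower; inconclusive means differs from solvent controls in only one of two duplicates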
* = called active by the depositor; i = inactive; ? = inconclusive; . = no result given. A selection: hits, their analogues and other compounds. The true share with any hit is near 6.6%.

SMILES	BAP1 inh	JNK3 blocker	HEK293 NFkB inh	Her2 expr inh	M1 antag	M1 ag	M1 agonist conf	M4 ag counter
CN(Cc1ccccc1)C(=O)c1cc2n(n1)C(C(F)(F)F)CC(c1ccccc1)N2 (configuration not stated)	i	.	.	.	.	.	.	.
Cc1sc(NC(=O)c2cc3ccccc3oc2=O)nc1-c1ccccc1	i	.	.	.	.	.	.	.
COC(=O)c1ccc2c(c1)SC1=C(CCCC1=O)N2	.	-25	12	84	0.63	11*	55	?
CC(=O)Nc1ccc2nc(NC(=O)c3ccc(S(=O)(=O)N4CC(C)CC(C)C4)cc3)sc2c1 (configuration not stated)	i	.	.	.	.	.	.	.
Cc1ccc(-n2nc3c(c2NC(=O)c2ccc(C)c(C)c2)CSC3)c(C)c1	i	.	.	.	.	.	.	.
CC(=O)NC1(C2CCCCC2=O)CCCCC1 (configuration not stated)	i	8	15	.	1.2	3.6*	-4	-46
CCCCC(=O)Nc1ccc2oc(-c3ccncc3)nc2c1	i	3	-1	111	0.098	2.5*	?	-49
COc1ccc(NC(=O)c2[nH]c(C)c(C(C)=O)c2C)cc1Cl	.	.	17	90	-3.1*	5.5*	-2.4	-16
CCCS(=O)(=O)N1CCN(CC2CC3C=CC2C3)CC1 (configuration not stated)	i	-7	18	81	0.59	3.1*	-9.9	?
CCOC(=O)C1=C(C)NC2=C(C(=O)CCC2)C1c1cccc(OC)c1OC (configuration not stated)	i	.	.	.	.	.	.	.
Cc1ccc(S(=O)(=O)N2CCC(C(=O)N3CCC[C@H]3C(=O)NCc3ccccc3)CC2)cc1	i	-4	23	116	0.67	-0.28	.	.
CCN(CC)P1(=O)OC(c2cc(OC)c(OC)c(OC)c2)=Nc2c1c(C)nn2-c1ccccc1 (configuration not stated)	.	.	14	71	0.43	4.4*	7	-33
Cc1cc(C)c2cc3c(ccn3C3OC[C@H](O)[C@H](O)[C@H]3O)cc2n1 (some centres not stated)	i	-12	6	95	-0.62	36*	201*	156
CC(C)CCn1c(NCCc2ccccc2)nc2c1c(=O)n(C)c(=O)n2C	i	-2	11	62	-0.79	0.54	.	.
Cc1cc(=O)oc2ccc(OC(=O)c3cccc(S(=O)(=O)N4CCOCC4)c3)cc12	i	-5	5	66	-0.6	4.8*	?	-38
O=C(Nc1ncnc2sc3c(c12)CCCCC3)c1ccco1	i	0	5	34	-10*	37*	-11	-53
CCOC(=O)c1sc(=NC(=O)c2ccc(S(=O)(=O)N3CCCc4ccccc43)cc2)n(C)c1C	i	.	.	.	.	.	.	.
Cc1cc[n+](Cc2cnc(C)nc2N)cc1	i	.	.	.	.	.	.	.
CCN1CCN(c2nc3c(C)cccn3c(=O)c2/C=C(\C#N)S(=O)(=O)c2ccc(C)cc2)CC1	i	-4	.	124	-0.53	9.7*	?	40
Cc1nc2ccc(NC(=O)c3c(-c4ccccc4)noc3C)cc2s1	i	-3	0	127	0.89	4.1*	-28	-31
Cc1cc(OCc2nnc(SCC(=O)OC3CCCCC3)o2)ccc1Cl	i	-6	-6	88	0.13	4.6*	?	?
COc1ccc(S(=O)(=O)N2CCN(C3CCCCCCC3)CC2)cc1	i	-5	-2	77	-0.025	0.59	.	.
CNC(=O)C1CC(=O)N(Cc2ccccc2)C(=Nc2ccc(OC)cc2)S1 (configuration not stated)	i	1	.	90	-0.82	10*	?	?
COc1ccc(S(=O)(=O)Cc2ccc(C(=O)NCCc3ccc(S(N)(=O)=O)cc3)o2)cc1	i	-1	14	91	-0.61	3.8*	?	-59
Cc1ccc(C)c(N2CCN(C(=O)CCCOc3cc(=O)n(C)c4ccccc34)CC2)c1	i	2	2	72	-0.93	5.9*	-18	-23
SMILES	BAP1 inh	JNK3 blocker	HEK293 NFkB inh	Her2 expr inh	M1 antag	M1 ag	M1 agonist conf	M4 ag counter
COc1ccc(N2CCN(C(=O)c3ccc(NS(=O)(=O)c4ccc(F)c(F)c4)cc3)CC2)cc1	i	.	13	95	-0.24	2.3*	-8.5	-35
CN(C)S(=O)(=O)c1ccc(C(=O)Nc2c3c(nn2C(C)(C)C)CSC3)cc1	i	.	.	.	.	.	.	.
c1ccc(Cn2nnnc2C(c2cccnc2)N2CCN(c3ccccc3)CC2)cc1 (configuration not stated)	i	5	14	95	-1.1	6.1*	?	?
COc1[nH]c(/N=C/c2ccccc2)c(C#N)c1C#N	i	6	-15	114	-0.39	10*	?	39
Cc1ccccc1-n1ncc2c(SCC(=O)NCc3cccs3)ncnc21	i	-1	10	58	-0.38	-0.014	.	.
O=C(CCCSc1nc2ccccc2[nH]1)N1CCN(c2ccccc2)CC1	i	5	16	80	0.019	-0.57	.	.
O=C(/C=N/O)NCCCn1ccnc1	i	5	5	96	-0.37	-0.42	.	.
Cc1cccc(N2CCN(C(=O)CCn3c(=S)[nH]c4cc5c(cc4c3=O)OCO5)CC2C)c1 (configuration not stated)	i	.	12	85	-0.17	2.5*	-6.2	-24
Cc1ccccc1S(=O)(=O)Cc1ccc(C(=O)N2CCN(c3ccc(F)cc3)CC2)o1	i	3	0	101	-0.86	3.2*	-9.4	-54
N#Cc1cccc(NC(=O)c2nc(-c3ccccc3)n(-c3ccccc3)n2)c1	i	-5	4	150	-0.55	3.5*	-11	-44
O=C(CCCn1c(=S)[nH]c2cc3c(cc2c1=O)OCO3)N1CCN(c2ccc(Cl)cc2)CC1	i	.	21	89	-0.51	0.13	.	.
CCOC(=O)c1cnn(CCOC(=O)c2cccs2)c1NC(=O)c1cccs1	i	5	10	94	1.3	1.5	.	.
C=CCc1ccccc1OCC(O)CN1CCN(Cc2ccc3c(c2)OCO3)CC1 (configuration not stated)	i	-1	10	153	-5.4*	6.9*	9.5	-22
CCOC(=O)N1CCN(C(=O)c2ccc(CS(=O)(=O)c3ccccc3OC)o2)CC1	i	2	13	109	-0.038	0.07	.	.
Cc1ccc(S(=O)(=O)N2CCOCC2)cc1C(=O)Nc1ccc(-c2cn3ccsc3n2)cc1	i	5	15	86	-0.0062	3.3*	-8.1	?
Cc1cc(N2CCN(c3nc4ccccc4s3)CC2)n2ncnc2n1	i	2	25	95	-1.4	3.6*	8.4	?

Source: PubChem BioAssay
